Assay results: PMC2229322 (The Journal of General Physiology, 1996)
Blank lines part the entries; values can stand above or below the molecule they belong to.

Experiments:
Shaker K+ channel = conditions: intracellular application; ref Choi et al., 1991; cited from earlier work
[1] = biological target: E395C mutant Shaker K+ channel (Drosophila melanogaster, UniProt P08510, C301S/C308S/DEL6-46/E395C/T449V); test: Sensitivity of E395C to internal open channel blockers; assay type: cell-based; conditions: internal open channel blocker
K+ channels = test: Test of perfusion change by TEA blockade; assay type: cell-based; conditions: internal TEA; reflects time course of solution change by perfusion system
How it was run: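 Rapid internal solution exchange on excised patches via a computer-controlled solenoid perfusion system. Exchange speed assessed by applying TEA.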

[2] = system: cysteine mutants (380-398) of the S4-S5 linker, ShA Shaker K+ channel; test: Chemical modification of cysteine mutants of the S4-S5 linker; assay type: cell-based, Drosophila; conditions: positions with large current reduction
How it was run: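 Cysteine-substituted channels in inside-out patches from transfected HEK293 cells, pH 7.4 solutions. Thiol reagents applied internally; completeness of modification followed by pulsing at 0.25 Hz. Conditions: MMTS 2 mM, 1 min; Ag+ 20 nM, 2 min; MTSEA 100 µM, 30 s.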

[3] = system: 391C ShA Shaker K+ channel; test: Rate of chemical modification of 391C; assay type: cell-based, Drosophila; conditions: MTSET
[4] = system: 381C ShA Shaker K+ channel; test: Chemical modification of 381C; assay type: cell-based, Drosophila; conditions: for slope (time constant x [MTSET]) of current reduction: 381C
How it was run: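 Inside-out patches from transfected HEK293 cells; […] to 0 mV from -100 mV holding. Computer-controlled reagent pulses of 1 or 2 s began ~500 ms after step onset; sampled 5 kHz, filtered 1 kHz. Time axis normalised to reagent concentration; current reduction fitted to single exponentials. Frequency runs alternated -100 with 0 or +60 mV, equal time at each.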

[5] = system: 391C Shaker K+ channel with intact N-type inactivation (Sh +); test: N-type inactivation of intact; assay type: cell-based, Drosophila; conditions: for effect of 391C modification on N-type inactivation current: voltage jump -80 to 0 mV, 50 ms, complete modification (Fig. 2)
How it was run: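 Inside-out patches from HEK293 cells expressing channels with intact N-terminus, stepped -80 to 0 mV. Inactivation gate removed by internal trypsin perfusion. Traces normalised to the mean current of the last 20 ms after trypsin. Ag+ 20 nM for 2 min applied; completeness checked by pulsing at 0.25 Hz.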

[6] = system: 382C ShA Shaker K+ channel; test: Chemical modification of 382C; assay type: cell-based, Drosophila; conditions: vs 381C, toward more positive voltages (Fig. 7 C and E)
[7] = system: NH2-terminal deletion mutant Shaker K+ channel; conditions: ref Zagotta et al., 1990; cited from earlier work
[8] = Net charge of ball peptides; assay type: physicochemical; conditions: COOH terminal amidated, NH2 terminal positively charged

- affinity of E395C mutant compared with wild-type channel [1]: reduced fourfold
Molecule: CC[N+](CC)(CC)CC [TEA, tetraethylammonium]
- effect on N-type inactivation (Shaker K+ channel): slows down N-type inactivation
- time constant of TEA blockade observed (K+ channels): ~ 10 ms

Molecule: C[N+](C)(C)CCSS(C)(=O)=O [MTSET, [(2-trimethylammoniuin)ethyl]methanethiosulfonate]
- reactivity of positions 389 and 397 [2]: only very slowly reactive
- total current after modification of A391C [3]: no reduction in the total current
- voltage dependence of modification rate of 391C ([3]; Fig. 6C): higher at positive voltages
- rate of modification of 381C with rapidly switching stimulus ([4]; 50 10-ms pulses vs 5 100-ms pulses, -100 to 0 mV): about threefold faster
- slope (time constant x [MTSET]) of current reduction ([4]; MTSET, 0 mV (Fig. 7B)): 0.33 mM·s
- slope (time constant x [MTSET]) of current reduction ([4]; MTSET, -120 mV (Fig. 7B)): 2.47 mM·s
- current reduction by modification of 381C ([4]; MTSET, Fig. 7 A and B): > 80%
- effect of 391C modification on N-type inactivation current [5]: parallel increase of the steady state and the peak current
- shift of voltage dependence of gating and modification for 382C [6]: ~ 50 mV

Molecule: MAAVAGLYGLGEDRQHRKKQ [Shaker ball peptide]
- reconstitution of fast inactivation by intracellular application [7]: effectively reconsti- tuted
- net charge [8]: +3

Molecule: Trypsin
- effect of removing the inactivation gate ([5]; 0.0025% trypsin perfused on inside-out patch (Fig. 2A)): larger non-inactivated current level

- affinity of E395C mutant compared with wild-type channel [1]: reduced fourfold
Molecule: CCCCCCCCCC[N+](CC)(CC)CC [C10-TEA, de- cyltriethylammonium]

Molecule: CSS(C)(=O)=O [MMTS, Methyl methanethiosulfonate]
- effect of 391C modification on N-type inactivation current [5]: increase in the steady- state current level without much change in the peak current

Molecule: CC[N+](CC)(CC)CCSS(C)(=O)=O [MTSTEA, [(2-triethylammonium)ethyl] methanethiosulfonate]
- effect of 391C modification on N-type inactivation current [5]: qualitatively similar results

Molecule: [Ag+] [Ag+, silver]
- additional effect of 391C modification on tethered ball ([5]; Ag+ 20 nM for 2 min (Fig. 2)): additional ef- fect on the association rate
- effect of 391C modification on N-type inactivation current [5]: increase in the steady- state current level without much change in the peak current
